# The source made the active and inactive calls. No cut-off for these calls is given here.
# What was measured:
# [1] = molecular target: T1, Procathepsin L (Homo sapiens, UniProt P07711); test: Inhibition of cathepsin L (unknown origin) assessed as ratio of Kinact to Ki using Z-Phe-Arg-AMC as substrate after 5 mins by fluorimetric method
# Target sequence in this assay (P07711 114-333 limits assumed): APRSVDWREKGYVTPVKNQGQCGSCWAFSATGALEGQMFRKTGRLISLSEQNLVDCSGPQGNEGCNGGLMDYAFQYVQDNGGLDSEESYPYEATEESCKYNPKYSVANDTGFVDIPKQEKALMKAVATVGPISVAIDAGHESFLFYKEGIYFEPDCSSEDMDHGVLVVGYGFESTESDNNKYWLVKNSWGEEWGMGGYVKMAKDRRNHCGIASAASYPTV
# [2] = molecular target: T1, Procathepsin L; test: Inhibition of cathepsin L (unknown origin) using Z-Phe-Arg-AMC as substrate after 5 mins by fluorimetric method
# [3] = molecular target: T2, Cathepsin B (Homo sapiens, UniProt P07858); test: Inhibition of cathepsin B (unknown origin) using Z-Arg-Arg-AMC as substrate after 5 mins by fluorimetric method
# [4] = molecular target: T2, Cathepsin B; test: Inhibition of cathepsin B (unknown origin) assessed as ratio of Kinact to Ki using Z-Arg-Arg-AMC as substrate after 5 mins by fluorimetric method
# [5] = molecular target: T1, Procathepsin L; test: Inhibition of human liver cathepsin L assessed as ratio of Kinact to Ki using Z-FR-AMC as substrate measured at 1 min interval for 20 mins followed by every 15 mins for 2 hrs by fluorescence assay
# Target sequence in this assay (P07711 114-333 limits assumed): as above
# [6] = molecular target: T3, Calpain-1 catalytic subunit (Homo sapiens) (UniProt P07384); test: Inhibition of human calpain1 using Suc-Leu-Tyr-AMC as substrate measured at 1 min interval for 20 mins followed by every 15 mins for 2 hrs by fluorescence assay
# T3 sequence (whole entry): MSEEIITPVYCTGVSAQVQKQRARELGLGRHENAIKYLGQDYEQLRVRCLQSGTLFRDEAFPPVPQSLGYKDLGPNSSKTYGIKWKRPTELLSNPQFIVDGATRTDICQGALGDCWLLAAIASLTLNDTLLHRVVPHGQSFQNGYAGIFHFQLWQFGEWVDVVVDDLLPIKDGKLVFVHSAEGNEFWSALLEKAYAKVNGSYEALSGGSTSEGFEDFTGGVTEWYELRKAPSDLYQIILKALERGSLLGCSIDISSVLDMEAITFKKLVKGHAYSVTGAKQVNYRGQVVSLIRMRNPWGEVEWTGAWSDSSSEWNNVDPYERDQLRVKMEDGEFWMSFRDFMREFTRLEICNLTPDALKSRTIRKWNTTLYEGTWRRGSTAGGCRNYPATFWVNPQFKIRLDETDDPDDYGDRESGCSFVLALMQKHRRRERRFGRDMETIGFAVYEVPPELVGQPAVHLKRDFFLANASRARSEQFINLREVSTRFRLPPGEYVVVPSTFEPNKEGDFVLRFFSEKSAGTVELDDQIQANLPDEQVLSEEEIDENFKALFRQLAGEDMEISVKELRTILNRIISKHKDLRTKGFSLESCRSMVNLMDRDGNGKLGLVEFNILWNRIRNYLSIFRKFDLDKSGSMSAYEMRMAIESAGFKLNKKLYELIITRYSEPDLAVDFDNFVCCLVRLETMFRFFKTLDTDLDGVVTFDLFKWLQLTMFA
# [7] = molecular target: T2, Cathepsin B; test: Inhibition of human liver cathepsin B using Z-Arg-Arg-AMC as substrate preincubated for 60 mins followed by substrate addition and measured at 1 min interval for 20 mins consecutively at every 15 mins for 2 hrs by fluorescence assay
# [8] = molecular target: T4, Ubiquitin carboxyl-terminal hydrolase 8 (Homo sapiens) (UniProt P40818); test: Inhibition of recombinant USP8 catalytic domain (unknown origin) using Ubiquitin-Lys-TAMRA as substrate preincubated for 60 mins followed by substrate addition and measured at 6 mins interval for 4 hrs by fluorescence assay
# T4 sequence (whole entry): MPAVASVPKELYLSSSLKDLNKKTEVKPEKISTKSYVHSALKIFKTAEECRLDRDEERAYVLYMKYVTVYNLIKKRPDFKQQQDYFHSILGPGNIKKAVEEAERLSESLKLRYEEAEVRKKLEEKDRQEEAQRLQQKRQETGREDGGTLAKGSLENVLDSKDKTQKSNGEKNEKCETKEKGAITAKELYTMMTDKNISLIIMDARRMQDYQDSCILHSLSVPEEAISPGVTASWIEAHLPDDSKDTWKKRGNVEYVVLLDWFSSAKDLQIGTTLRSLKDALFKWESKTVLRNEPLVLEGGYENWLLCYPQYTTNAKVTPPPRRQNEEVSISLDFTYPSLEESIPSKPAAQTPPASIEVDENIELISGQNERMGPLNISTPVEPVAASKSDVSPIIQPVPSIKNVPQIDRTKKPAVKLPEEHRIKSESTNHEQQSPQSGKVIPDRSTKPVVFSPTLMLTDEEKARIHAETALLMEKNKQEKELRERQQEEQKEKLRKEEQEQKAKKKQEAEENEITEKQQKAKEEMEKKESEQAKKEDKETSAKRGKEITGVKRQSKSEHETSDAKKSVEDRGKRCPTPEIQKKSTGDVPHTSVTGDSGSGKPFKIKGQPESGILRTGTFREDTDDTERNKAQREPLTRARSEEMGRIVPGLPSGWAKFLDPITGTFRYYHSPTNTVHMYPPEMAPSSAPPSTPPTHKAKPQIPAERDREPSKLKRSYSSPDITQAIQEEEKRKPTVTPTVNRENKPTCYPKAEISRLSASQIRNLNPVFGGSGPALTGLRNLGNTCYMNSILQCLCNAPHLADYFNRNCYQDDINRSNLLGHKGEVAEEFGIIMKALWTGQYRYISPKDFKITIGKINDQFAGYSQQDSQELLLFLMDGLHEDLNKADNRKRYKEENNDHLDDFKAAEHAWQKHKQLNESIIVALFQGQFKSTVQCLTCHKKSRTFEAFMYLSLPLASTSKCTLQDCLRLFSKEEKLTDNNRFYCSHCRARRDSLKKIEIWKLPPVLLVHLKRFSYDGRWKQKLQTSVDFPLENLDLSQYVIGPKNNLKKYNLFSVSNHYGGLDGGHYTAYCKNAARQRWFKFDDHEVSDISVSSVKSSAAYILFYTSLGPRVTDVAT
# [9] = molecular target: T2, Cathepsin B; test: Inhibition of human liver cathepsin B using Z-Arg-Arg-AMC as substrate measured at 1 min interval for 20 mins followed by every 15 mins for 2 hrs by fluorescence assay
# [10] = molecular target: T1, Procathepsin L; test: Competitive inhibition of human liver cathepsin L using Z-FR-AMC as substrate measured at 1 min interval for 20 mins followed by every 15 mins for 2 hrs by fluorescence assay
# [11] = molecular target: T1, Procathepsin L; test: Irreversible inhibition of human liver cathepsin L at 50 uM using Z-FR-AMC as substrate preincubated for 3 hrs followed by compound washout measured by gel filtration assay
# Method in brief: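 Cathepsin L (10 nM) was preincubated with inhibitor (50 μM), then passed through a gel-filtration spin column to remove free compound. Flow-through aliquots were assayed for recovery of enzyme activity at several time points.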
# Target sequence in this assay (P07711 114-333 limits assumed): as the sequence (P07711 114-333 limits assumed) above
# [12] = molecular target: T3, Calpain-1 catalytic subunit (Homo sapiens); test: Inhibition of human calpain1 using Suc-Leu-Tyr-AMC as substrate preincubated for 60 mins followed by substrate addition and measured at 1 min interval for 20 mins consecutively at every 15 mins for 2 hrs by fluorescence assay
# [13] = molecular target: T4, Ubiquitin carboxyl-terminal hydrolase 8 (Homo sapiens); test: Inhibition of recombinant USP8 catalytic domain (unknown origin) using Ubiquitin-Lys-TAMRA as substrate measured at 6 mins interval for 4 hrs by fluorescence assay
# [14] = molecular target: T1, Procathepsin L; test: Inhibition of human liver cathepsin L using Z-FR-AMC as substrate measured at 1 min interval for 20 mins followed by every 15 mins for 2 hrs by fluorescence assay
Ratio [1] [M⁻¹ s⁻¹],Ki [2] [µM],Kinact [2] [s⁻¹],Ki [3] [µM],Kinact [3] [s⁻¹],Ratio [4] [M⁻¹ s⁻¹],Structure (SMILES),further results
240000,1,0.24,11,0.17,15500,O=C(N[C@H](/C=C/S(=O)(=O)c1ccccc1)CCc1ccccc1)[C@H](Cc1ccccc1)NC(=O)N1CCOCC1,
,,,,,,CS(=O)(=O)/C=C/CNC(=O)COc1ccc(Br)cc1Br,Ratio [5]: 5 M⁻¹ s⁻¹; inhibition [6]: inactive; inhibition [7]: inactive; inhibition [8]: inactive; inhibition [9]: inactive; Ki [10]: 59 µM; Kinact [10]: 0.0003 s⁻¹; inhibition [11]: Active; inhibition [12]: inactive; inhibition [13]: inactive
389000,0.72,0.28,0.34,0.36,1.06e+06,O=C(N[C@H](/C=C/S(=O)(=O)c1ccccc1)CCc1ccccc1)[C@H](Cc1cc(I)c(O)c(I)c1)NC(=O)N1CCOCC1,
,,,,,,C[C@@H](Oc1ccc(Br)cc1Br)C(=O)NC/C=C/S(C)(=O)=O,Ki [14]: 146 µM; Kinact [14]: 0.0006 s⁻¹

# From ChEMBL document CHEMBL4308878, “Discovery of covalent enzyme inhibitors using virtual docking of covalent fragments” (Bioorg Med Chem Lett, 2019)
